This passage reports polyol content, Inhibition and inhibition in vivo results from ChEMBL document CHEMBL1126066, “Biological activities and quantitative structure-activity relationships of spiro[imidazolidine-4,4'(1'H)-quinazoline]-2,2',5(3'H)-triones as aldose reductase inhibitors” (J Med Chem, 1992).

Values joined by “and” are separate entries in the source; they are usually repeats but may differ in a detail not shown here. Equal entries are not always repeated.

The Inhibition is the share of the control response that was lost under treatment. One may read the inhibition in vivo as the percentage by which the read-out fell short of the control.

The subject of test [1] is Rattus norvegicus. Description: In vivo inhibition of polyol accumulation in the sciatic nerve of galactosemic rats, activity is measured as polyol contents. The format is functional, organism-based. The procedure, abridged: (§1)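 Male Wistar rats (SIC, 4 weeks old), three per group, had free access to water and a 20% galactose diet containing the compound for 6 days. Galactose-only and standard-diet groups served as controls. Rats were bled under ether anesthesia on day 7. Sciatic nerve polyol was measured by a modified Dvornik assay. % inhibition = (galactose control − treated)/(galactose control − normal) × 100. Student's t-test was used.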

For test [2], the system named is Rattus norvegicus. Description: In vivo inhibition of polyol accumulation in the sciatic nerve of galactosemic rats, activity is expressed as percent inhibition of poloyl accumulation. Type of test: functional. Details: concentration or dose not given beside the values. In outline: as §1
In test [3] the test system is Rattus norvegicus. Description: Compound was evaluated in vivo for […] at a dose of 90 mg/kg per day. Type of test: functional, organism-based.
Test [4] has as its system Rattus norvegicus. Description: Compound was evaluated in vivo for […] at a dose of 15 mg/kg per day. The format is functional, organism-based. The conditions noted are these: Sciatic nerve. The procedure, abridged:
as §1

Test [5] relates to Rattus norvegicus. Description: Compound was evaluated in vivo for 50% inhibition of enzymatic activity of partially purified AR from male rabbit sciatic nerve at a dose of 90 mg/kg per day. Type of test: functional, organism-based. In outline: as §1
Test [6] deals with Rattus norvegicus. Description: Compound was evaluated in vivo for percent inhibition of polyol accumulation at a dose of 3 mg/kg per day. Type of test: functional. The procedure, abridged: (§2)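 Galactosemic male Wistar rats (4 weeks old, n = 3) received the compound in a 20% galactose diet for 6 days and were killed on day 7. Sciatic nerve or lens polyol was measured by a modified Dvornik assay. Mean % inhibition = (galactose control − treated)/(galactose control − normal control) × 100.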

Test [7] has as its system Rattus norvegicus. Description: Compound was evaluated in vivo for inhibition of polyol accumulation in rat at a dose of 15 mg/kg per day.
The subject of test [8] is Rattus norvegicus. Description: Compound was evaluated in vivo for polyol content in lens of galactosemic rats at a dose of 3 mg/kg per day.
Test [9] deals with Rattus norvegicus. Description: Compound was evaluated in vivo for 50% inhibition of polyol accumulation in rat sciatic nerve at a dose of 3 mg/kg per day.
For test [10], the system named is Rattus norvegicus. Description: Compound was evaluated in vivo for percent inhibition of polyol accumulation at a dose of 15 mg/kg per day. Type of test: functional. The procedure, abridged:
as §2

As to `CN1C(=O)N(C)C2(NC(=O)NC2=O)c2ccccc21` (stereo not drawn), in the test on Rattus norvegicus [1], the polyol content was 9.2 µmol/g. The Inhibition in the test with Rattus norvegicus [2] worked out at 28.4%.
Taken in the same sequence, the figures for `CN1C(=O)Nc2cc(Cl)ccc2C12NC(=O)NC2=O` (stereo not drawn) were 11.4 µmol/g and 22.3%.
The corresponding values for `CN1C(=O)Nc2ccc(Cl)cc2[C@]12NC(=O)NC2=O` are 10.7 µmol/g and 26.3%.
As for `CN1C(=O)Nc2c([N+](=O)[O-])cc(Cl)cc2C12NC(=O)NC2=O` (stereo not drawn), the polyol content in the test with Rattus norvegicus [1] turned out to be 8 µmol/g. This compound displayed an Inhibition with Rattus norvegicus [2] of 29.2%.
In the test on Rattus norvegicus [1], `CN1C(=O)Nc2cccc(Cl)c2C12NC(=O)NC2=O` (stereo not drawn) had a polyol content of 11.9 µmol/g. The compound also had an Inhibition in the test on Rattus norvegicus [2] of 17.5%.
As to `NN1C(=O)Nc2ccccc2C12NC(=O)NC2=O` (stereo not drawn), in the test with Rattus norvegicus [1], the polyol content is 11.3 µmol/g. In the test with Rattus norvegicus [2], this compound had an Inhibition of 12.2%.
In turn, `COc1c(Cl)cc2c(c1Cl)NC(=O)N(C)C21NC(=O)NC1=O` (stereo not drawn) yielded a polyol content in the test with Rattus norvegicus [1] of 8.4 µmol/g. In addition, the Inhibition in the test on Rattus norvegicus [2] was 37.5%.
Turning to `CN1C(=O)Nc2cc(Cl)c(Cl)cc2C12NC(=O)NC2=O` (stereo not drawn), the polyol content in the test with Rattus norvegicus [1] worked out at 7.5 µmol/g. In the test on Rattus norvegicus [2], this compound showed an Inhibition of 52.9%.
Taken in the same sequence, the figures for `CN1C(=O)Nc2cc(N3CCOCC3)c([N+](=O)[O-])cc2C12NC(=O)NC2=O` (stereo not drawn) were 10.4 µmol/g and 10.3%.
`Cc1cc2c(cc1Cl)C1(NC(=O)NC1=O)N(C)C(=O)N2` (stereo not drawn) yielded a polyol content with Rattus norvegicus [1] of 6.8 µmol/g. The same compound registered an Inhibition in the test on Rattus norvegicus [2] of 58%.
On to `CN1C(=O)Nc2ccc(F)cc2[C@]12NC(=O)NC2=O`, for which the polyol content in the test on Rattus norvegicus [1] is 12.1 µmol/g. The same compound returned an Inhibition in the test on Rattus norvegicus [2] of 15.5%.
Taken in the same sequence, the figures for `CCOC(=O)c1ccc2c(c1)C1(NC(=O)NC1=O)N(C)C(=O)N2` (stereo not drawn) were 11.1 µmol/g and 22.2%.
The corresponding values for `CN1C(=O)Nc2ccc(OC(=O)c3ccccc3)cc2C12NC(=O)NC2=O` (stereo not drawn) are 10.5 µmol/g and 12.3%.
`CN1C(=O)Nc2c(N)cc(Cl)cc2C12NC(=O)NC2=O` (stereo not drawn) came in with a polyol content with Rattus norvegicus [1] of 7 µmol/g. Moreover, in the test on Rattus norvegicus [2], the Inhibition was determined as 44.6%.
Taken in the same sequence, the figures for `CN1C(=O)Nc2c(F)cccc2C12NC(=O)NC2=O` (stereo not drawn) were 9.5 µmol/g and 29.9%.
The corresponding values for `CN1C(=O)Nc2ccc(OC(=O)/C=C/c3ccccc3)cc2C12NC(=O)NC2=O` (stereo not drawn) are 10.4 µmol/g and 29.3%.
`COc1ccc2c(c1)NC(=O)N(C)C21NC(=O)NC1=O` (stereo not drawn): in the test on Rattus norvegicus [1], the polyol content is 9.8 µmol/g. Also, the Inhibition with Rattus norvegicus [2] turned out to be 21%.
Take `CN1C(=O)Nc2ccc(Cl)cc2[C@@]12NC(=O)NC2=O`: the polyol content worked out at 42.4 µmol/g with Rattus norvegicus [3]; 4.8 µmol/g in the test with Rattus norvegicus [4]; 2.8 µmol/g in the test on Rattus norvegicus [5]; 3.4 µmol/g with Rattus norvegicus [1]; 59.2 µmol/g in the test with Rattus norvegicus [7]; 58.9 µmol/g in the test with Rattus norvegicus [8]. The compound also registered a polyol content in the test on Rattus norvegicus [9] of 7.5 µmol/g. Also, the Inhibition was 100% with Rattus norvegicus [2]; 23.4% and 0% in the test with Rattus norvegicus [6].
`CCN1C(=O)Nc2ccccc2C12NC(=O)NC2=O` (stereo not drawn): the polyol content in the test on Rattus norvegicus [1] came out at 9.6 µmol/g. For the same compound, the Inhibition in the test with Rattus norvegicus [2] is recorded as 19.5%.
The corresponding values for `CN1C(=O)Nc2ccc([N+](=O)[O-])cc2C12NC(=O)NC2=O` (stereo not drawn) are 12.1 µmol/g and 15.5%.
The corresponding values for `O=C1NC(=O)C2(N1)NC(=O)Nc1ccccc12` (stereo not drawn) are 10.7 µmol/g and 15.1%.
Taken in the same sequence, the figures for `CN1C(=O)Nc2ccc(F)cc2C12NC(=O)NC2=O` (stereo not drawn) were 6.7 µmol/g and 58.7%.
Compound `CN1C(=O)Nc2ccc(F)cc2[C@@]12NC(=O)NC2=O` registered a polyol content in the test with Rattus norvegicus [1] of 6.6 µmol/g. In the test on Rattus norvegicus [2], the Inhibition was 61%.
The corresponding values for `Cc1cccc2c1C1(NC(=O)NC1=O)N(C)C(=O)N2` (stereo not drawn) are 9.2 µmol/g and 27.5%.
For `CN1C(=O)Nc2ccccc2C12NC(=O)NC2=O` (stereo not drawn), the polyol content in the test on Rattus norvegicus [1] came out at 8.8 µmol/g. The same compound yielded an Inhibition with Rattus norvegicus [2] of 32.5%.
With `Cc1ccc2c(c1)C1(NC(=O)NC1=O)N(C)C(=O)N2` (stereo not drawn), in the test with Rattus norvegicus [1], the polyol content was 9 µmol/g. The Inhibition with Rattus norvegicus [2] stood at 30.9%.
The corresponding values for `CN1C(=O)Nc2ccc(Br)cc2C12NC(=O)NC2=O` (stereo not drawn) are 5.6 µmol/g and 74.7%.
Taken in the same sequence, the figures for `COc1ccc2c(c1)C1(NC(=O)NC1=O)N(C)C(=O)N2` (stereo not drawn) were 10.4 µmol/g and 13.6%.
Taken in the same sequence, the figures for `CN1C(=O)Nc2cc([N+](=O)[O-])ccc2C12NC(=O)NC2=O` (stereo not drawn) were 10.3 µmol/g and 11.5%.
`COc1cc2c(cc1Cl)C1(NC(=O)NC1=O)N(C)C(=O)N2` (stereo not drawn) gave a polyol content in the test on Rattus norvegicus [1] of 8.3 µmol/g. The Inhibition in the test with Rattus norvegicus [2] turned out to be 24.6%.
The corresponding values for `Cc1ccc2c(c1)NC(=O)N(C)C21NC(=O)NC1=O` (stereo not drawn) are 8.4 µmol/g and 37.5%.
Taken in the same sequence, the figures for `CN1C(=O)Nc2c([N+](=O)[O-])cc([N+](=O)[O-])cc2C12NC(=O)NC2=O` (stereo not drawn) were 10.1 µmol/g and 14.1%.
Regarding `CN1C(=O)Nc2c(cc(F)c(F)c2F)C12NC(=O)NC2=O` (stereo not drawn), the polyol content in the test with Rattus norvegicus [1] was found to be 9.5 µmol/g. In addition, in the test with Rattus norvegicus [2], the Inhibition is 29.9%.
For the compound `O=C1NC(=O)[C@@]2(CCOc3ccc(F)cc32)N1` [SORBINIL], in the test with Rattus norvegicus [10], the inhibition in vivo at 15 mg/kg/day came to 90.2%.
In the test on Rattus norvegicus [1], `CN1C(=O)Nc2ccccc2[C@@]12NC(=O)NC2=O` gave a polyol content of 8.4 µmol/g. The same compound displayed an Inhibition in the test on Rattus norvegicus [2] of 39%.
Taken in the same sequence, the figures for `CN1C(=O)Nc2cc3c(cc2C12NC(=O)NC2=O)OCO3` (stereo not drawn) were 9.2 µmol/g and 28.4%.
The corresponding values for `CN1C(=O)Nc2ccc(Cl)cc2C12NC(=O)NC2=O` (stereo not drawn) are 6.7 µmol/g and 68%.
Consider `CC(C)CN1C(=O)N(C)C2(NC(=O)NC2=O)c2ccccc21` (stereo not drawn), for which, in the test with Rattus norvegicus [1], the polyol content was 8.1 µmol/g. Also, the Inhibition in the test on Rattus norvegicus [2] is 27.7%.
The corresponding values for `CN1C(=O)Nc2c(Cl)cc(Cl)cc2C12NC(=O)NC2=O` (stereo not drawn) are 5.8 µmol/g and 63.1%.
The compound `CN1C(=O)Nc2cc(Cl)c([N+](=O)[O-])cc2C12NC(=O)NC2=O` (stereo not drawn) showed a polyol content with Rattus norvegicus [1] of 10.6 µmol/g. Also, the Inhibition in the test with Rattus norvegicus [2] is recorded as 7.7%.
The corresponding values for `CN1C(=O)Nc2ccc([N+](=O)[O-])c(Cl)c2C12NC(=O)NC2=O` (stereo not drawn) are 11.5 µmol/g and 0%.
